# Measured values: article PMC3077804 (ACS Chemical Biology, 2010)
# Biological target: T1, AarA (Providencia stuartii, UniProt P46116)
# T1 sequence (P46116 1-281): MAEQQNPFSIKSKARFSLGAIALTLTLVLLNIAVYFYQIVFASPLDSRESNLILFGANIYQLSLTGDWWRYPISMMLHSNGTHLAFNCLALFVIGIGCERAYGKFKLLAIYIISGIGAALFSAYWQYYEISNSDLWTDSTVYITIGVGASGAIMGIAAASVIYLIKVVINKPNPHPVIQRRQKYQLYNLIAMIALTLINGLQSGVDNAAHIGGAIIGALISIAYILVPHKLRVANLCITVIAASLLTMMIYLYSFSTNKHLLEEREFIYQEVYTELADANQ
# Assay: In vitro fluorescent assay
# Assay type: biochemical
# Conditions: SAR
# Outline: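 Fluorogenic KSp21 peptide (600 nM) cleaved at 24−25 °C by 100 nM AarA or 37 nM chymotrypsin. Buffer: 25 mM Hepes pH 7.4, 5 mM EDTA, 5% glycerol, 0.5% DDM and 20% DMSO (final). Compound was preincubated with enzyme for 30 min at 25 °C, and the reaction was started with peptide. Stopped after 50−60 min, still in the linear phase, with 1 M phosphoric acid pH 1.5; fluorescence read.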
row,SMILES,inhibitory activity against AarA in the fluorescent assay (in words)
1,Cc1ccc(S(=O)(=O)NC(CCCCN)C(=O)CCl)cc1 (centres unmarked) [TLCK],inactive
2,Cc1ccc(S(=O)(=O)N[C@@H](Cc2ccccc2)C(=O)CCl)cc1 [TPCK],inactive
